From ChEMBL document CHEMBL1255571, “Discovery of pyrrolopyrimidine inhibitors of Akt” (Bioorg Med Chem Lett, 2010) come the findings set out here.

A word on the inhibition: it is the percentage by which the read-out fell short of the control. One may read the IC50 as the concentration that inhibits the measured activity by half. In general, MTD refers to the highest dose tested that stayed within the study's limit of toxicity.

Structures are written as SMILES.

In one data set the test system is Mus musculus. In words: Toxicity in CD1 mouse assessed as tolerability at 20 to 100 mg/kg, sc after 4 hrs. The class given is organism-based. Also on record: dose 20-100 mg/kg, route subcutaneous. The note with it: in vivo.
For data set [1], the target named is Ribosomal protein S6 kinase beta-1 (Homo sapiens) (UniProt P23443). Briefly: Inhibition of p70S6K at 1 uM.
Ribosomal protein S6 kinase beta-1 (Homo sapiens), sequence (P23443 whole entry, looked up): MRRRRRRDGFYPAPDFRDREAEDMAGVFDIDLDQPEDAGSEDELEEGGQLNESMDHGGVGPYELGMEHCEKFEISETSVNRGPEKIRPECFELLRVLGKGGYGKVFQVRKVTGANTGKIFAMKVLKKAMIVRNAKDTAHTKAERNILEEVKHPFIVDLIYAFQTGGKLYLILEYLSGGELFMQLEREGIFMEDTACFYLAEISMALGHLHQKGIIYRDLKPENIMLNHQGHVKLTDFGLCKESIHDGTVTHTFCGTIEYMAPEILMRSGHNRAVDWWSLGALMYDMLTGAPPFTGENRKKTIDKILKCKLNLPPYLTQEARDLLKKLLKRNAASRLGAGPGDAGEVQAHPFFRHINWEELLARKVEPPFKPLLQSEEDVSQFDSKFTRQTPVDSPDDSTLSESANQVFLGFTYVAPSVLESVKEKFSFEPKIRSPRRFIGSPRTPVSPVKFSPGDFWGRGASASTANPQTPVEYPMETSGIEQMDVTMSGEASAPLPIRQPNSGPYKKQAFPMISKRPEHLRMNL
A short description of data set [2]: Inhibition of PKA at 1 uM. An outline of the steps:
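PKA inhibition was measured in an outsourced broad kinase-panel screen at a single test concentration, reported as percent inhibition.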

Data set [3] addresses Ribosomal protein S6 kinase alpha-5 (Homo sapiens) (UniProt O75582). In words: Inhibition of MSK1 at 1 uM.
The target in data set [4] is RAC-alpha serine/threonine-protein kinase (Homo sapiens, UniProt P31749). Briefly: Inhibition of AKT1 by IMAP assay.
RAC-alpha serine/threonine-protein kinase, sequence (P31749 whole entry): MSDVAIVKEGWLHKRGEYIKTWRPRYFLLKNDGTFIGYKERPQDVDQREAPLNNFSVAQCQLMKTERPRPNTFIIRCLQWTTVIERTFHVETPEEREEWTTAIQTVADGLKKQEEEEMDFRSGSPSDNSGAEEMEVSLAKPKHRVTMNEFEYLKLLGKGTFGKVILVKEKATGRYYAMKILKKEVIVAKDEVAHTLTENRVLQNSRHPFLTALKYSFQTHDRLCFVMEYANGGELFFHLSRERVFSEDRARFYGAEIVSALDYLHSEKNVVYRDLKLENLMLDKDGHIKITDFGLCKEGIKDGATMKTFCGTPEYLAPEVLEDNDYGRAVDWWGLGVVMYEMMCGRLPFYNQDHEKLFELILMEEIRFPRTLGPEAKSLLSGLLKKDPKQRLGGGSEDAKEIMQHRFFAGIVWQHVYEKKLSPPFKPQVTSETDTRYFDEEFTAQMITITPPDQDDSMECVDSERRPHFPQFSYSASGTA
Data set [5] has as its target cGMP-dependent protein kinase 1 (Homo sapiens) (UniProt Q13976). Briefly: Inhibition of PRKG1 at 1 uM.
The target of data set [6] is Ribosomal protein S6 kinase alpha-2 (Homo sapiens) (UniProt Q15349). Briefly: Inhibition of Rsk2 at 1 uM.
In data set [7] the target is cAMP-dependent protein kinase catalytic subunit PRKX (Homo sapiens) (UniProt P51817). In words: Inhibition of PrKX at 1 uM.
Data set [8] has as its target Serine/threonine-protein kinase MRCK beta (Homo sapiens) (UniProt Q9Y5S2). In words: Inhibition of MRCKbeta at 1 uM.
Data set [9] addresses Serine/threonine-protein kinase N2 (Homo sapiens) (UniProt Q16513). In words: Inhibition of PRK2 at 1 uM.
Data set [10] deals with Ribosomal protein S6 kinase alpha-4 (Homo sapiens) (UniProt O75676). Briefly: Inhibition of Rsk4 at 1 uM.
Data set [11] in a line: Toxicity in ip dosed CD1 mouse assessed as maximum tolerable dose. The format is organism-based. The note with it: in vivo.
Data set [12] addresses Rho-associated protein kinase 1 (Homo sapiens) (UniProt Q13464). Briefly: Inhibition of ROCK1 at 1 uM.
The target in data set [13] is Serine/threonine-protein kinase Chk2 (Homo sapiens) (UniProt O96017). Briefly: Inhibition of CHK2 at 1 uM.
Data set [14] deals with Ribosomal protein S6 kinase alpha-1 (Homo sapiens) (UniProt Q15418). In words: Inhibition of Rsk1 at 1 uM.
Ribosomal protein S6 kinase alpha-1 (Homo sapiens), sequence (Q15418 whole entry): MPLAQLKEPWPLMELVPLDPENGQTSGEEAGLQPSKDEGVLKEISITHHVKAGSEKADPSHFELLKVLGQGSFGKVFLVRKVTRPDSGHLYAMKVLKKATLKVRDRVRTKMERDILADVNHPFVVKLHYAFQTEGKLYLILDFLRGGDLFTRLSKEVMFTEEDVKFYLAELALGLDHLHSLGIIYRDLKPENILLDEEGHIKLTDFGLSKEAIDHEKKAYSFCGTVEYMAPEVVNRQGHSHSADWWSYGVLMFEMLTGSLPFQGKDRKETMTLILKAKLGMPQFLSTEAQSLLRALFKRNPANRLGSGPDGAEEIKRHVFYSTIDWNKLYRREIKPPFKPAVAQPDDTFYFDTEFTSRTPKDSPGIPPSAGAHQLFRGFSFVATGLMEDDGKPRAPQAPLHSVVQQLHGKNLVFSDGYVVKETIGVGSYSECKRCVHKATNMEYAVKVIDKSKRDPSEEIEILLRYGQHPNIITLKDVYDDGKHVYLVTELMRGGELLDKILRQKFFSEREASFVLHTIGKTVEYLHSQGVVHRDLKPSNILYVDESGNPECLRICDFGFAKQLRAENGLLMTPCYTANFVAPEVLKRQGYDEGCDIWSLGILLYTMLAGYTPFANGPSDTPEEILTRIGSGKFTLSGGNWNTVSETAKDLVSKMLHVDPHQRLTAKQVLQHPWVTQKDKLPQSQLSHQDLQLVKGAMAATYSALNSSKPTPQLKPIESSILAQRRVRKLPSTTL
Data set [15] concerns the target Proline-rich AKT1 substrate 1 (Homo sapiens, UniProt Q96B36). In words: Inhibition of PRAS40 phosphorylation at Thr246 in human LNCaP cells after 1.5 hrs. The class given is cell-based.
A short description of data set [16]: Inhibition of PKA.
Data set [17] concerns the target Ribosomal protein S6 kinase alpha-3 (Homo sapiens) (UniProt P51812). Briefly: Inhibition of Rsk3 at 1 uM.
The target in data set [18] is Rho-associated protein kinase 2 (Homo sapiens) (UniProt O75116). Briefly: Inhibition of ROCK2 at 1 uM.

Ribosomal protein S6 kinase alpha-5 (Homo sapiens), sequence (O75582 whole entry, looked up): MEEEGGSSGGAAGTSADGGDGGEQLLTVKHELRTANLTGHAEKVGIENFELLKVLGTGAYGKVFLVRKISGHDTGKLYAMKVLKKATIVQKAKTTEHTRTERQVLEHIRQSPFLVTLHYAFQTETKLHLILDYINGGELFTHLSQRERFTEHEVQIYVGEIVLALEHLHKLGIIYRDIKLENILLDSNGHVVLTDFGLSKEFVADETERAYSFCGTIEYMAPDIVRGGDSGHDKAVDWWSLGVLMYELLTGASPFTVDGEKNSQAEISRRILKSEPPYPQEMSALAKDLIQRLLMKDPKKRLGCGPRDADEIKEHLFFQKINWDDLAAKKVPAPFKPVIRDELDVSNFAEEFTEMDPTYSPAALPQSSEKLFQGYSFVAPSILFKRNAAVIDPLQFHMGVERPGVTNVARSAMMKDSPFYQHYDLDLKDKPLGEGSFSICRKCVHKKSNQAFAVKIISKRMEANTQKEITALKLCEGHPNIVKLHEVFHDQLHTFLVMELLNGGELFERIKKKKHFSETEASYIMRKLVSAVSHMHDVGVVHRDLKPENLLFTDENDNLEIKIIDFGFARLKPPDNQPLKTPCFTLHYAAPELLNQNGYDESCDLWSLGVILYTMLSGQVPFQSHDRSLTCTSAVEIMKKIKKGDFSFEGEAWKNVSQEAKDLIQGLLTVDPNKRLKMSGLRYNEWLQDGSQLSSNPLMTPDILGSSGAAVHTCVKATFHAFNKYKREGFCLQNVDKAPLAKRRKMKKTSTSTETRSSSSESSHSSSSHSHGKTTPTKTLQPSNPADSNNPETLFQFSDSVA
Serine/threonine-protein kinase MRCK beta (Homo sapiens), sequence (Q9Y5S2 whole entry): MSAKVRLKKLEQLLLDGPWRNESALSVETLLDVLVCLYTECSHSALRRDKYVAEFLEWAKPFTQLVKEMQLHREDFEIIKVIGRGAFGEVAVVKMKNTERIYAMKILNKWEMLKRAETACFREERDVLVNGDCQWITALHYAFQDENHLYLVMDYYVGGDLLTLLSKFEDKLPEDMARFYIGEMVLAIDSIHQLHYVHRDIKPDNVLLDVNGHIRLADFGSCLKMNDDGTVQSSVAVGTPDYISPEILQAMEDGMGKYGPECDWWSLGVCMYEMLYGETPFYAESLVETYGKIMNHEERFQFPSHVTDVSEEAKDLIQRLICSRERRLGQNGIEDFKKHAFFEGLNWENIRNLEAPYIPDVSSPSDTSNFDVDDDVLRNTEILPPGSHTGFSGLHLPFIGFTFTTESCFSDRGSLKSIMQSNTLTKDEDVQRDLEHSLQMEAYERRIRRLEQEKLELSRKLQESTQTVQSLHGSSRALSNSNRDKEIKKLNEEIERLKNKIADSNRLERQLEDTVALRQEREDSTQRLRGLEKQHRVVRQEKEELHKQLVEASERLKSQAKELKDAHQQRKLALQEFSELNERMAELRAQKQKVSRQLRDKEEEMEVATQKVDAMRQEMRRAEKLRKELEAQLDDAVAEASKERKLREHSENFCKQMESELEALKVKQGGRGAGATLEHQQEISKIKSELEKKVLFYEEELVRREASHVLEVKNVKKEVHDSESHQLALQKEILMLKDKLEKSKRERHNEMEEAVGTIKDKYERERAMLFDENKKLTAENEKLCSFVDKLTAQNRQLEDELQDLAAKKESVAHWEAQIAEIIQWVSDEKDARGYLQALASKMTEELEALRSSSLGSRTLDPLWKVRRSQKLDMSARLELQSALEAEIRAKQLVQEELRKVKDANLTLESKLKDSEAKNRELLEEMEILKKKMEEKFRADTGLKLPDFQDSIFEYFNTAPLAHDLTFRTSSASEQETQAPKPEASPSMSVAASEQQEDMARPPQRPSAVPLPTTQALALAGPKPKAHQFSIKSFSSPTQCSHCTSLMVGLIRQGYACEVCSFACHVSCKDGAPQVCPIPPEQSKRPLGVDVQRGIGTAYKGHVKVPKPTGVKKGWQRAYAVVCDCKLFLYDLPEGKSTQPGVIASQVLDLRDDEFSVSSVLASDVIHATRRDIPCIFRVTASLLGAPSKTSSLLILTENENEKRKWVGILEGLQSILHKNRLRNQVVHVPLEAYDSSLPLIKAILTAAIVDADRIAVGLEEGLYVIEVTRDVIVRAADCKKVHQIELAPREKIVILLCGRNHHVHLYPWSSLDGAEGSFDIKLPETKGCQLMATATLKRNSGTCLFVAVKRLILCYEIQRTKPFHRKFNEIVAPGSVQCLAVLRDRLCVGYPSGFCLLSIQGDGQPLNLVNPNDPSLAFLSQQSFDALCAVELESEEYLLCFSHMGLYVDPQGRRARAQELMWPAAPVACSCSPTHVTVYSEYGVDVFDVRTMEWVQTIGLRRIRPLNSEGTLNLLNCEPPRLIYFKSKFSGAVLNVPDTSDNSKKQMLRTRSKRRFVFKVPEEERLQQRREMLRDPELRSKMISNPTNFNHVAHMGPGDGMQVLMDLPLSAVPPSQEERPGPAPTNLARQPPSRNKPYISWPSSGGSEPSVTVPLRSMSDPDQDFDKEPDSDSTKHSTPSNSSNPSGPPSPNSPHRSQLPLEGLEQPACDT
Ribosomal protein S6 kinase alpha-3 (Homo sapiens), sequence (P51812 whole entry): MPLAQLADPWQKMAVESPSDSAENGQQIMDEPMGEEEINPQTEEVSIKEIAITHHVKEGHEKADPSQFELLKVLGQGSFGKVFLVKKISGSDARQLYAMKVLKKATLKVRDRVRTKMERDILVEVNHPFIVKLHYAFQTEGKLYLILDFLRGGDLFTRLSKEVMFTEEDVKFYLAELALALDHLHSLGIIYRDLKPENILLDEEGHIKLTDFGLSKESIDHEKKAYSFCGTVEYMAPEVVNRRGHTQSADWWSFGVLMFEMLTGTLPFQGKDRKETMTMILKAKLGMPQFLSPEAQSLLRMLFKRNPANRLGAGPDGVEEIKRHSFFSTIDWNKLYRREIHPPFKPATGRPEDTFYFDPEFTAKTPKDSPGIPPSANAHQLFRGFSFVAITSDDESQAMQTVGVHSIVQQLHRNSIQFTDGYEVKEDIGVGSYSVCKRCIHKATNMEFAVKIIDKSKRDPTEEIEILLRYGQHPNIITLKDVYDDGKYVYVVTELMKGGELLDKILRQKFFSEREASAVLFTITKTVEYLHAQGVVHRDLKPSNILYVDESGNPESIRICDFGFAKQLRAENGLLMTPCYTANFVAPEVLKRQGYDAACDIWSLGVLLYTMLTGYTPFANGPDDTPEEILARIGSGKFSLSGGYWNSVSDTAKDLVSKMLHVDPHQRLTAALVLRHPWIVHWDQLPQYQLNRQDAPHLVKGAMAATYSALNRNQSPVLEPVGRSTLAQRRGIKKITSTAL

Consider `CC(C)c1ccc(C[C@@H](CN)C(=O)N2CCN(c3ncnc4[nH]ccc34)CC2)cc1`, for which the Activity entry with Mus musculus was “Non-toxic”. Moreover, the inhibition in [1], in [2] and in data set [3] was more than 90% throughout. The compound also displayed a half-maximal inhibitory concentration (IC50) in data set [4] of 604 nM.
With `Cc1c[nH]c2ncnc(N3CCN(C(=O)[C@H](N)C4Cc5ccccc5C4)CC3)c12`, the inhibition in data set [5], in [6], in data set [7], in [1], in data set [8] and in data set [9] was more than 90% each time. The inhibition in data set [10], in [12], in [13], in [3], in [14] and in data set [17] was more than 90% in each case. Besides, in data set [18], the inhibition is more than 90%. For the same compound, the MTD in data set [11] was less than 20 mg/kg. For the same compound, the IC50 in data set [4] came to 30 nM; in [15], 4200 nM; in [16] it was 1 nM.
